From ChEMBL document CHEMBL3621107, “Ring fusion strategy for synthesis and lead optimization of sulfur-substituted anthra[1,2-c][1,2,5]thiadiazole-6,11-dione derivatives as promising scaffold of antitumor agents” (Eur J Med Chem, 2015)

What was measured:
[1] = system: SNB-19; experiment: Cytotoxicity against human SNB19 cells assessed as cell growth at 10 uM after 48 hrs by SRB assay relative to control; type: functional; settings: SNB-19, 48 h, read-out: Activity
Method in brief: (§1)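 NCI-60 one-dose screen run by NCI DTP: each cell line exposed to a single 10 µM dose, and percentage growth recorded against untreated growth.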

[2] = system: IGROV-1; experiment: Cytotoxicity against human IGROV1 cells assessed as cell growth at 10 uM after 48 hrs by SRB assay relative to control; type: functional; settings: IGROV-1, 48 h, read-out: Activity
Method in brief: (§2)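 First-stage NCI-60 screen by the NCI Developmental Therapeutics Program. Each compound was tested once at a single concentration of 10 μM against the 60-cell-line panel. Growth percentage was reported for each cell line.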

[3] = system: SK-MEL-28; experiment: Cytotoxicity against human SK-MEL-28 cells assessed as cell growth at 10 uM after 48 hrs by SRB assay relative to control; type: functional; settings: SK-MEL-28, 48 h, read-out: Activity
Method in brief: (§3)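 First-stage NCI DTP one-dose screen against the 60 human tumour cell line panel. Compounds were tested at a single 10 μM level, and results are given as growth percentage.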

[4] = system: HCT-116; experiment: Cytotoxicity against human HCT116 cells assessed as cell growth at 10 uM after 48 hrs by SRB assay relative to control; type: functional; settings: HCT-116, 48 h, read-out: Activity; method in brief: as §2
[5] = system: SK-MEL-2; experiment: Cytotoxicity against human SK-MEL-2 cells assessed as cell growth at 10 uM after 48 hrs by SRB assay relative to control; type: functional; settings: SK-MEL-2, 48 h, read-out: Activity; method in brief: as §3
[6] = system: K562; experiment: Cytotoxicity against human K562 cells assessed as cell growth at 10 uM after 48 hrs by SRB assay relative to control; type: functional; settings: K562, 48 h, read-out: Activity; method in brief: as §2
[7] = system: NCI-H226; experiment: Cytotoxicity against human NCI-H226 cells assessed as cell growth at 10 uM after 48 hrs by SRB assay relative to control; type: functional; settings: NCI-H226, 48 h, read-out: Activity; method in brief: as §3
[8] = system: HL-60(TB); experiment: Cytotoxicity against human HL-60(TB) cells assessed as cell growth at 10 uM after 48 hrs by SRB assay relative to control; type: functional; settings: HL-60, 48 h, read-out: Activity
Method in brief: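 NCI Developmental Therapeutics Program 60-cell-line screen, first stage: a single dose of 10 μM against the panel, reported as percentage growth.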

[9] = system: HT-29; experiment: Cytotoxicity against human HT-29 cells assessed as cell growth at 10 uM after 48 hrs by SRB assay relative to control; type: functional; settings: HT-29, 48 h, read-out: Activity; method in brief: as §2
[10] = system: KM12; experiment: Cytotoxicity against human KM12 cells assessed as cell growth at 10 uM after 48 hrs by SRB assay relative to control; type: functional; settings: KM12, 48 h, read-out: Activity; method in brief: as §2
[11] = system: Malme-3M; experiment: Cytotoxicity against human MALME-3M cells assessed as cell growth at 10 uM after 48 hrs by SRB assay relative to control; type: functional; settings: read-out: Activity; method in brief: as §2
[12] = system: OVCAR-8; experiment: Cytotoxicity against human OVCAR8 cells assessed as cell growth at 10 uM after 48 hrs by SRB assay relative to control; type: functional; settings: OVCAR-8, 48 h, read-out: Activity; method in brief: as §3
[13] = system: SR; experiment: Cytotoxicity against human SR cells assessed as cell growth at 10 uM after 48 hrs by SRB assay relative to control; type: functional; settings: read-out: Activity; method in brief: as §1
[14] = Cytotoxicity against human Hs578T cells assessed as cell growth at 10 uM after 48 hrs by SRB assay relative to control; type: functional; settings: Hs-578T, read-out: Activity; method in brief: as §2
[15] = system: BT-549; experiment: Cytotoxicity against human BT549 cells assessed as cell growth at 10 uM after 48 hrs by SRB assay relative to control; type: functional; settings: BT-549, 48 h, read-out: Activity; method in brief: as §2
[16] = system: OVCAR-3; experiment: Cytotoxicity against human OVCAR3 cells assessed as cell growth at 10 uM after 48 hrs by SRB assay relative to control; type: functional; settings: OVCAR-3, 48 h, read-out: Activity; method in brief: as §3
[17] = system: NCI-H460; experiment: Cytotoxicity against human NCI-H460 cells assessed as cell growth at 10 uM after 48 hrs by SRB assay relative to control; type: functional; settings: NCI-H460, 48 h, read-out: Activity; method in brief: as §3
[18] = system: TK-10; experiment: Cytotoxicity against human TK10 cells assessed as cell growth at 10 uM after 48 hrs by SRB assay relative to control; type: functional; settings: TK-10, 48 h, read-out: Activity; method in brief: as §1
[19] = system: UO-31; experiment: Cytotoxicity against human UO31 cells assessed as cell growth at 10 uM after 48 hrs by SRB assay relative to control; type: functional; settings: UO-31, 48 h, read-out: Activity; method in brief: as §1
[20] = system: NCI/ADR-RES; experiment: Cytotoxicity against human NCI/ADR-RES cells assessed as cell growth at 10 uM after 48 hrs by SRB assay relative to control; type: functional; settings: read-out: Activity; method in brief: as §3
[21] = system: OVCAR-5; experiment: Cytotoxicity against human OVCAR5 cells assessed as cell growth at 10 uM after 48 hrs by SRB assay relative to control; type: functional; settings: OVCAR-5, 48 h, read-out: Activity; method in brief: as §3
[22] = system: SNB-75; experiment: Cytotoxicity against human SNB75 cells assessed as cell growth at 10 uM after 48 hrs by SRB assay relative to control; type: functional; settings: SNB-75, 48 h, read-out: Activity; method in brief: as §1
[23] = system: SN12C; experiment: Cytotoxicity against human SN12C cells assessed as cell growth at 10 uM after 48 hrs by SRB assay relative to control; type: functional; settings: read-out: Activity; method in brief: as §3
[24] = system: PC-3; experiment: Cytotoxicity against human PC3 cells after 48 hrs by SRB assay; type: functional, cell-based; settings: PC-3, 48 h
Method in brief: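 Second-stage NCI-60 panel run by the NCI Developmental Therapeutics Program, covering nine tumour subpanels. Five concentrations were tested: 0.01, 0.1, 1, 10 and 100 μM. Percentage growth at each level was plotted against log10 drug concentration. GI50, TGI and LC50 were read from these dose-response curves. Subpanel MID values were divided into the full-panel MID to give selectivity ratios.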

[25] = system: MOLT-4; experiment: Cytotoxicity against human MOLT4 cells assessed as cell growth at 10 uM after 48 hrs by SRB assay relative to control; type: functional; settings: MOLT-4, 48 h, read-out: Activity; method in brief: as §3
[26] = system: RXF 393; experiment: Cytotoxicity against human RXF393 cells assessed as cell growth at 10 uM after 48 hrs by SRB assay relative to control; type: functional; settings: RXF 393, 48 h, read-out: Activity; method in brief: as §3
[27] = system: UACC-62; experiment: Cytotoxicity against human UACC62 cells assessed as cell growth at 10 uM after 48 hrs by SRB assay relative to control; type: functional; settings: UACC-62, 48 h, read-out: Activity; method in brief: as §1
[28] = system: SF-539; experiment: Cytotoxicity against human SF539 cells assessed as cell growth at 10 uM after 48 hrs by SRB assay relative to control; type: functional; settings: SF-539, 48 h, read-out: Activity; method in brief: as §3
[29] = system: COLO 205; experiment: Cytotoxicity against human COLO205 cells assessed as cell growth at 10 uM after 48 hrs by SRB assay relative to control; type: functional; settings: COLO 205, 48 h, read-out: Activity; method in brief: as §2
[30] = system: DU-145; experiment: Cytotoxicity against human DU145 cells assessed as cell growth at 10 uM after 48 hrs by SRB assay relative to control; type: functional; settings: DU-145, 48 h, read-out: Activity; method in brief: as §2
[31] = system: SK-OV-3; experiment: Cytotoxicity against human SKOV3 cells assessed as cell growth at 10 uM after 48 hrs by SRB assay relative to control; type: functional; settings: SK-OV-3, 48 h, read-out: Activity; method in brief: as §3

Compound | growth at 10 µM [1] [%] | growth at 10 µM [2] [%] | growth at 10 µM [3] [%] | growth at 10 µM [4] [%] | growth at 10 µM [5] [%] | growth at 10 µM [6] [%] | growth at 10 µM [7] [%] | growth at 10 µM [8] [%] | growth at 10 µM [10] [%] | growth at 10 µM [11] [%] | growth at 10 µM [12] [%] | growth at 10 µM [13] [%] | growth at 10 µM [14] [%] | growth at 10 µM [15] [%] | growth at 10 µM [16] [%] | growth at 10 µM [17] [%] | growth at 10 µM [18] [%] | growth at 10 µM [19] [%] | growth at 10 µM [22] [%] | growth at 10 µM [23] [%] | other results
CC(C)Sc1cc2c(c3nsnc13)C(=O)c1ccccc1C2=O | 21.9 | -32.9 | -8.32 | -36.7 | -55.6 | -26.2 | 10.2 | -41.2 | 19.3 | -86 | -22.6 | -48 | -9.16 | 10.8 | -60.3 | 4.92 | 30.3 | -28.4 | 9.12 | -28.6 | growth at 10 µM [9]: 48.1%; growth at 10 µM [20]: -24.9%; growth at 10 µM [21]: -27.9%; IC50 [24]: 3.69 µM; growth at 10 µM [25]: -54.6%; growth at 10 µM [26]: 13.6%; growth at 10 µM [27]: -57.1%; growth at 10 µM [28]: -47%; growth at 10 µM [29]: 102%; growth at 10 µM [30]: 6.66%
O=C1c2ccccc2C(=O)c2c1cc(SCc1ccccc1)c1nsnc21 | 94.3 | 43.9 | 95 | 53.1 | -3.95 | 10.5 | 101 | 70.3 | 103 | 80.8 | 6.01 | 1.25 | 60 | 96.2 | 25.3 | 92 | 130 | 73.8 | 39.6 | 66.1 | growth at 10 µM [20]: 62.3%; growth at 10 µM [31]: 80.3%; IC50 [24]: > 15 µM; growth at 10 µM [25]: -21%; growth at 10 µM [26]: 68.1%; growth at 10 µM [27]: 43.1%; growth at 10 µM [28]: 68.3%; growth at 10 µM [29]: 103%; growth at 10 µM [30]: 82.2%
O=C1c2ccccc2C(=O)c2c1cc(SCc1ccc(Cl)cc1)c1nsnc21 | 104 | 84.2 | 95.3 | 115 | 110 | 67.5 | 82.1 | 57.4 | 105 | 86.4 | 94.2 | 63.7 | 88.6 | 115 | 113 | 105 | 122 | 68.5 | 63.4 | 93.6 | growth at 10 µM [9]: 96.4%; growth at 10 µM [20]: 95.7%; growth at 10 µM [21]: 104%; IC50 [24]: > 15 µM; growth at 10 µM [25]: 22.7%; growth at 10 µM [26]: 105%; growth at 10 µM [27]: 102%; growth at 10 µM [28]: 98%; growth at 10 µM [29]: 99.9%; growth at 10 µM [30]: 115%
O=C1c2ccccc2C(=O)c2c1cc(Cl)c1nsnc21 | 106 | 52.5 | 132 | 48.1 | 0.21 | 2.44 | 100 | 1.87 | 95.9 | 97.1 | -4.57 | -23.9 | 72.5 | 102 | 49.9 | 100 | 134 | 80.2 | 85.2 | 71.9 | growth at 10 µM [31]: 109%; IC50 [24]: 13.5 µM; growth at 10 µM [25]: -34.1%; growth at 10 µM [26]: 71.9%; growth at 10 µM [27]: 72.9%; growth at 10 µM [28]: 109%; growth at 10 µM [29]: 99.1%; growth at 10 µM [30]: 97%
O=C1c2ccccc2C(=O)c2c1cc(Sc1ccccc1)c1nsnc21 | 109 | 84.4 | 127 | 90.1 | 112 | 52 | 102 | 83.9 | 99.5 | 106 | 82.3 | 86.4 | 95.9 | 105 | 96.7 | 101 | 143 | 80.1 | 96.1 | 96.6 | growth at 10 µM [31]: 106%; IC50 [24]: > 15 µM; growth at 10 µM [25]: 31.1%; growth at 10 µM [26]: 114%; growth at 10 µM [27]: 86.3%; growth at 10 µM [28]: 107%; growth at 10 µM [29]: 118%; growth at 10 µM [30]: 103%
O=C1c2ccccc2C(=O)c2c1cc(Sc1ccc(Cl)cc1)c1nsnc21 | 105 | 84.9 | 130 | 98.2 | 109 | 94.9 | 104 | 87.3 | 102 | 105 | 88.6 | 111 | 103 | 98.9 | 119 | 103 | 140 | 79.5 | 91.7 | 87 | growth at 10 µM [20]: 102%; growth at 10 µM [31]: 109%; IC50 [24]: > 15 µM; growth at 10 µM [25]: 59.2%; growth at 10 µM [26]: 118%; growth at 10 µM [27]: 90.7%; growth at 10 µM [28]: 107%; growth at 10 µM [29]: 121%; growth at 10 µM [30]: 117%
